The record followed here is publication PMC13334530 (Nature neuroscience, 2026).

Series [1] relates to Tau phosphorylation at S202/T205. Put plainly: Immunohistochemistry. Particulars: stereotactic injection, 72 hours, versus contralateral control. The format is in vivo, mouse.
Series [2] shares this test system. Nature of the series: Immunocytochemistry for phosphorylated Tau in primary neurons. The format is cell-based, mouse. The conditions noted are these: primary hTau-KI hippocampal neurons, 12 hours.
In series [3] the test system is sarkosyl-insoluble Tau. Nature of the series: Sarkosyl fractionation of primary neurons, Tau immunoblot. The conditions noted are these: 12 hours; for Tau aggregation (sarkosyl-insoluble Tau) in primary neurons: Epoxomicin, MG132, iBEp 1 μM, Leupeptin 20 μM every two hours; for sarkosyl-insoluble Tau in primary WT mouse neurons: iBEp 1 μM, IgG-Epox […]. The format is cell-based, mouse. (Immunoblotting shows a protein as a band on a membrane.)

In the next series the test system is primary mouse neurons. Put plainly: Intracellular metabolite extraction from treated neurons. The format is in vitro ADME. Particulars: DIV14 cortical neurons, extracted intracellular metabolites, 1 pg limit of detection.
Series [4] can be described thus: In vivo hippocampal injection dose-ranging. The arrangement: species or system mouse.
Series [5] addresses catalytic proteasome subunits (Mus musculus, UniProt O55234+P70195+Q60692). The format is binding. The conditions noted are these: for targets bound (streptavidin enrichment / biotin pull-down, LC/MS): primary mouse neurons and mouse brain, Table S1.
Series [6] deals with β-sheet containing aggregates. Nature of the series: Thioflavin S staining after stereotactic hippocampal injection. The format is in vivo, mouse. The conditions noted are these: hTau-KI mice, 72 hours, relative to contralateral controls.
Series [7] concerns sarkosyl-insoluble Tau. Nature of the series: Sarkosyl fractionation of hippocampi after stereotactic injection. The format is in vivo, mouse.
Series [8] relates to ubiquitin-proteasome reporter GFPu in primary hippocampal neurons. Nature of the series: GFPu degradation assay. Particulars: DIV14 primary neurons, 1 μM, 12-hour incubation. The format is cell-based, mouse. A digest of the protocol: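 Primary hippocampal neurons on coverslips co-transfected at DIV7 or DIV8 with Ub-G76V-GFP (0.5 μg/coverslip) and mCherry (0.1 μg/coverslip) using lipofectamine 2000, 4 h at 37 °C. At DIV14, 1 μM test compound for 12 h, then fixed and processed for immunocytochemistry. GFP+ cells counted per 100 cells; n=6 regions imaged per replicate, N=3 biological replicates.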

In another series the test system is Tau phosphorylation. Put plainly: Quantitative phosphoproteomics of treated primary neurons. The format is cell-based. Particulars: primary mouse neurons; sites correspond to human S202, T205, T217, S404.
Series [9] concerns intracellular ubiquitin conjugates and p62. Put plainly: Immunoblots of ubiquitin conjugates and p62 in primary neurons. The format is cell-based, mouse. The conditions noted are these: primary WT neurons, immunoblot.
In series [10] the test system is Tau paired helical filaments. Put plainly: Electron microscopy of sarkosyl-insoluble fractions of injected hippocampi. The format is in vivo, mouse. Particulars: hTau-KI mice, 72 hours after injection.
A further series addresses Proteasome subunit β5 (Homo sapiens, UniProt P28074). Put plainly: Proteasome subunit β5 activity assay. The format is biochemical.
Series [11] relates to neuroproteasome activity and sarkosyl-insoluble Tau. The format is cell-based, mouse. Particulars: primary WT neurons treated with RAP and a dose curve of iBEp.
For series [12], the system named is surface Lrp1, GluR1 and neuroproteasomes. Nature of the series: Surface biotinylation of primary neurons treated with RAP. Particulars: primary mouse neurons. The format is cell-based. In a few lines: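 Neurons were washed in cold PBSCM pH 8.0 and labelled with 0.5 mg/mL Sulfo-NHS-LC-Biotin in PBSCM, 4°C for 10 min. Labelling quenched with 50 mM glycine, two 10-min incubations at 4°C.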

In the case of `CC[C@H](C)[C@H](NC(=O)[C@H]([C@@H](C)CC)N(C)C(C)=O)C(=O)N[C@H](C(=O)N[C@@H](CC(C)C)C(=O)[C@@]1(C)CO1)[C@@H](C)O` [Epoxomicin, reference compound], the “Tau phosphorylation at S202/T205 (AT8) in hippocampi of hTau-KI mice” value in series [1] is “No Tau S202/T205 phosphorylation was detectable”. For the same molecule, in series [2], the “Tau phosphorylation at S202/T205 in primary neurons” value is “No Tau S202/T205 phosphorylation was detectable”. Further, the “Tau aggregation (sarkosyl-insoluble Tau) in primary neurons” value (“Tau aggregation (sarkosyl-insoluble Tau)” for short) in the series on sarkosyl-insoluble Tau [3] is “does not”. Moreover, in the series on primary mouse neurons, the “permeability into primary mouse neurons by LC/MS-based metabolite profiling” value is “peak in Epox treated cells corresponds to Epoxomicin”.

For the molecule Biotin-PEG24-Epoxomicin [iBEp], in series [4] (6.4 μM), the “adverse physiological effects at selected concentration” value was “without causing observable adverse physiological effects” and the “inhibition of membrane-fraction proteasomes in vivo” value is on record as “detectable inhibition of membrane-fraction proteasomes”. Besides, the “concentration inducing seizure activity” value in series [4] (2 μL, mice) is “exceeding 12 μM”. In series [5], the “targets bound (streptavidin enrichment / biotin pull-down, LC/MS)” value was “selectively targets catalytic proteasome subunits”. For the same molecule, the “bands differentially labeled versus DMSO (streptavidin blot)” value in series [5] (primary neurons treated 12 hours) was “only three bands differentially labeled”. For the same molecule, in series [6], the “ThioS staining in CA1 region of hippocampi” value is “strong increase”. The “sarkosyl-insoluble Tau in hippocampi from hTau-KI mice” value with sarkosyl-insoluble Tau [7] (2 μL of 6.4 μM into CA1, 72 hours, contralateral IIT-PEG24-Biotin, N=6) is listed as “significant increase”. Further, the “sarkosyl-insoluble Tau signal in hippocampi from Tau-KO mice” value in the series on sarkosyl-insoluble Tau [7] (stereotactic injection, contralateral DMSO, N=3) is listed as “no detectable signal”. For the same molecule, the “Tau phosphorylation at S202/T205 (AT8) in hippocampi of hTau-KI mice” value in series [1] is reported as “significantly elevated”. In addition, the “Tau phosphorylation at S202/T205 in primary neurons” value in [2] is recorded as “significantly elevated”. In addition, the “Tau aggregation (sarkosyl-insoluble Tau)” value in the series with sarkosyl-insoluble Tau [3] is given as “induces Tau aggregation”. In the series with sarkosyl-insoluble Tau [3] (immunoblot), the “sarkosyl-insoluble Tau in primary WT mouse neurons” value is on record as “significant increase”. Also, the “accumulation of the ubiquitin-proteasome reporter GFPu” value in series [8] was “did not cause accumulation”. In addition, the “Tau phosphorylation sites with time-dependent increase, of identified sites” value in the series on Tau phosphorylation is listed as 4 of 26. Further, in series [9], the “increase of total intracellular ubiquitin conjugates or p62 levels” value is “lack of both markers”. For the same molecule, the “filaments in sarkosyl-insoluble fractions by negative stain EM” value in series [10] is reported as “Twisted filaments which resembled paired helical filaments (PHFs) were readily apparent”.

Consider Biotin-PEG24-IleIleThr, for which the “sarkosyl-insoluble Tau in primary WT mouse neurons” value with sarkosyl-insoluble Tau [3] (immunoblot) is on record as “No such signal”.

In the case of Sulfo-MG132 [SulfoMG], the “targets bound (streptavidin enrichment / biotin pull-down, LC/MS)” value in series [5] is reported as “the catalytic proteasome subunits as well as some off-targets of MG132”. The “activity as proteasome inhibitor” value at Proteasome subunit β5 (dose curve, Suc-LLVY-AMC (Extended Data Fig. 3g)) was “active”. In addition, at Proteasome subunit β5 (proteasome, calpain and cathepsin L activity assays (Extended Data Fig. 3g,h)), the “potency relative to MG132” value is given as “less potent than MG132”. Besides, the “sarkosyl-insoluble hTau in primary hTau-KI neurons” value in the series with sarkosyl-insoluble Tau [3] (1 μM, immunoblot) is on record as “induces similar partitioning of hTau into the sarkosyl-insoluble fraction as iBEp”. The “Tau aggregation (sarkosyl-insoluble Tau)” value in the series on sarkosyl-insoluble Tau [3] is “induces Tau aggregation”.

B1: RAP: pan-ApoE receptor antagonist, Receptor-associated protein (protein, UniProt P30533 35-357, looked up)
Alpha-2-macroglobulin …: YSREKNQPKPSPKRESGEEFRMEKLNQLWEKAQRLHLPPVRLAELHADLKIQERDELAWKKLKLDGLDEDGEKEARLIRNLNVILAKYGLDGKKDARQVTSNSLSGTQEDGLDDPRLEKLWHKAKTSGKFSGEELDKLWREFLHHKEKVHEYNVLLETLSRTEEIHENVISPSDLSDIKGSVLHSRHTELKEKLRSINQGLDRLRRVSHQGYSTEAEFEEPRVIDLWDLAQSANLTDKELEAFREELKHFEAKIEKHNHYQKQLEIAHEKLRHAESVGDGERVSRSREKHALLEGRTKELGYTVKKHLQDLSGRISRARHNEL
For the molecule B1, the “susceptibility of neurons to Tau aggregation” value in series [11] was “renders neurons more susceptible to Tau aggregation”. Further, in [12], the “surface GluR1” value is listed as “without modifying”, the “surface abundance of neuroproteasomes” value was “reduced” and the “surface localization of Lrp1” value was “rapidly decreased”.
